Laboratory results as given in ChEMBL document CHEMBL1687813 (Antimicrob Agents Chemother, 2010).
Values after ≈ are worked out from the molar mass of the structure shown.

Tests used:
[1] = biological target: T1, PYRAZINAMIDASE/NICOTINAMIDAS PNCA (PZase) (Mycobacterium bovis) (UniProt Q93SP7); assay: Activity of pyrazinamidase in Mycobacterium bovis BCG Pasteur assessed as compound turnover per ml of microbial cells after 30 mins by calorimetric analysis; settings: Mycobacterium tuberculosis variant bovis BCG
T1 sequence (whole entry): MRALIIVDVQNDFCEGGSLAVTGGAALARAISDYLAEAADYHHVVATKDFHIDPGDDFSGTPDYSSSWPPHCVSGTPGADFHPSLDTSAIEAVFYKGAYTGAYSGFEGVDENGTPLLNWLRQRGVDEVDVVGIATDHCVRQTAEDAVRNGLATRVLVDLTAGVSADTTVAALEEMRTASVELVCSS
Procedure, shortened: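 Whole-cell colorimetric amidase assay: log-phase cells were pelleted and resuspended in sterile water with 0.05% tyloxapol. Substrate (PZA or 5-Cl PZA) was added to 2 mM at 37°C with shaking and sampled at intervals. Clarified aliquots received ferrous ammonium sulfate (20 mM final), stood 30 min at 4°C, were re-spun, and were read at OD468. Extinction coefficients were 0.68 (PA) and 0.47 (5-Cl PA) per mM. Activity is nmol/min per ml of cells (OD600).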

[2] = tested on: Mycolicibacterium smegmatis; assay: Antimicrobial activity against Mycobacterium smegmatis mc27092 harboring Mycobacterium tuberculosis H37Ra attBL5:::Ptc::pzaAMsmeg after 48 hrs by broth microdilution method at pH 6; type: functional; settings: mc27092, 48 h
[3] = tested on: Mycolicibacterium smegmatis; assay: Antimicrobial activity against Mycobacterium smegmatis mc27092 harboring Mycobacterium tuberculosis H37Ra attBL5:::Ptc::pzaAMsmeg after 11 days by broth microdilution method at pH 6.8; type: functional; settings: mc27092, 264 h
Procedure, shortened: (§1)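 Tubercle bacilli were diluted to 10^6 CFU/ml in supplemented 7H9 containing graded PZA or 5-Cl PZA, at pH 6.0 or neutral pH 6.8. Cultures were incubated 11 days at 37°C. The MIC is the lowest concentration blocking visible growth. Integrated amidase constructs were induced with 50 ng/ml anhydrotetracycline.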

[4] = tested on: Mycolicibacterium smegmatis; assay: Antimicrobial activity against Mycobacterium smegmatis mc27093 harboring Mycobacterium tuberculosis H37Ra attBL5:::Ptc::pzaA from Mycobacterium tuberculosis after 11 days by broth microdilution method at pH 6; type: functional; settings: mc27093, 264 h; procedure, shortened: as §1
[5] = tested on: Mycolicibacterium smegmatis; assay: Antimicrobial activity against Mycobacterium smegmatis mc27093 harboring Mycobacterium tuberculosis H37Ra attBL5:::Ptc::pzaA from Mycobacterium tuberculosis after 11 days by broth microdilution method at pH 6.8; type: functional; settings: mc27093, 264 h; procedure, shortened: as §1
[6] = tested on: Mycobacterium tuberculosis variant bovis BCG; assay: Antimicrobial activity against Mycobacterium bovis BCG Pasteur after 11 days by broth microdilution method at pH 6; type: functional; settings: 264 h; procedure, shortened: as §1
[7] = tested on: Mycobacterium tuberculosis variant bovis BCG; assay: Antimicrobial activity against Mycobacterium bovis BCG Pasteur after 11 days by broth microdilution method at pH 6.8; type: functional; settings: 264 h; procedure, shortened: as §1

NC(=O)c1cnccn1 [PYRAZINAMIDE]
Activity [1]: 0.015 nmol/min | MIC [2]: 62.5 mg/L (≈ 508 µM) | MIC [3]: > 1000 mg/L | MIC [4]: 12.5 mg/L (≈ 102 µM) | MIC [5]: 12.5 mg/L (≈ 102 µM) | MIC [6]: 50 mg/L (≈ 406 µM) | MIC [7]: 25 mg/L (≈ 203 µM)

NC(=O)c1cnc(Cl)cn1
Activity [1]: 0.11 nmol/min | MIC [2]: 25 mg/L (≈ 159 µM) | MIC [3]: 12.5 mg/L (≈ 79.3 µM) | MIC [4]: 200 mg/L (≈ 1270 µM) | MIC [5]: 12.5 mg/L (≈ 79.3 µM) | MIC [6]: 25 mg/L (≈ 159 µM) | MIC [7]: 100 mg/L (≈ 635 µM)
